Laboratory results taken from the array DNA melting data of Ke et al. (doi:10.1101/2024.01.08.574731).

What was measured:
[1] = folding enthalpy; higher = less favourable; fluorescence melt of hairpins on a sequencing array, two-state fit; details: sodium 0.088 M
In short: (§1)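 Melting temperature and folding enthalpy were derived from bootstrapped two-state fits. The fitted temperatures were raised by 9.35 °C to agree with UV melts, and four replicates were combined by inverse variance. The underlying data were Cy3 fluorescence images of library hairpins, with annealed Cy3 and quencher oligos, on a sequenced MiSeq flow cell in 50 mM Na-HEPES pH 8.0, 25 mM NaCl, taken in 2.5 °C steps up to 60 °C, normalised to pre-quench Cy3 and to control constructs.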

[2] = melting temperature; fluorescence melt of hairpins on a sequencing array, two-state fit, raised by 9.35 °C to match UV melts; details: sodium 0.088 M
In short: as §1

Sequence	folding enthalpy [1] [kcal/mol]	Tm [2] [°C]
GGACTCGAAAGAGCATCC ((((((....)))..)))	-9.49	24.9
GTGTGGGGAAACCCATGC (..((((....))))..)	-21.5	43.1
GGTCTACGAAAGTACACC (((.(((....))).)))	-22	35.8
GTTCCCGAAAGGGACAAC ((((((....)))..)))	-8.79	33.6
GGTTGCGAAAGCAAGACC ((((((....)))..)))	-14.6	44.2
GATCGAACGTCGATC ((((((...))))))	-34.9	49.3
GTCAGAGGAAACTCCAAC ((..(((....)))..))	-4.46	17.2
GATCACATTAGTGATC ((((((....))))))	-45	59.2
GCGTATACGAAAGTACGC (((..(((....))))))	-35.4	51.6
GATCATTAGTATGATC ((((((....))))))	-31.8	45.2
GAGCGCCGAAAGGCTCTC (((.(((....))).)))	-21.4	50.7
GCCAGCGGAAACGCCGGC (((.(((....))).)))	-26.3	57.1
GTTAACGAAAGTTGAAAC ((((((....)))..)))	-11.1	24.9
CGGGATCGGAAACGACCG (((..(((....))))))	-22.6	40
GATCGATAGTCGATC ((((((...))))))	-30.3	48.7
GAAAACCCGAAAGGGTTC (((..(((....))))))	-8.48	39.8
GACACAGGAAACTGTATC ((.((((....)))).))	-14.1	28.3
GGCTTCGGAAACGAGGCC (((.(((....))).)))	-46.7	58.8
GACTGACCGAAAGGTGTC (((..(((....))))))	-16.9	41.4

Sequence	folding enthalpy [1] [kcal/mol]	Tm [2] [°C]
CGCACCCGGAAACGGGCG (((..(((....))))))	-12	46.1
GCAGGCGCGAAAGCGTGC (((..(((....))))))	-13.3	49.4
GCTCCGCGAAAGCGCAGC (((.(((....))).)))	-29.8	45.5
GGTTAAGGAAACTTAATC (.(((((....))))).)	-21.7	31.7
GTTGTCGGAAACAACAAC (((((.(....).)))))	-23.4	40.2
GATCCAGAGCTGGATC ((((((....))))))	-37.6	50.4
GATCTAACATAGATC ((((((...))))))	-33.1	39.5
GGTAGCCGAAAGGCAACC (((.(((....))).)))	-23.8	57.9
GATGTCGGAAACGACATC (((((((....)))))))	-36.4	68.4
GAGCCCGAAAGGGGGCTC ((((((....)))..)))	-22.8	68.6
GTATCACGAAAGTGTAC (((.(((....))))))	-18.1	42.6
GGATATGGAAACATACCC ((.((((....)))).))	-25.3	33.2
GATCTCAAAGAGATC ((((((...))))))	-37.6	55.2
GTGTCTCGAAAGAGCAC (((.(((....))))))	-33.4	52.2
GGTTAGAAATAACC (((((....)))))	-16.4	40
GTTTGCGGAAACGTAGAC ((.(.((....)).).))	-20.5	30.7
GACATGGGAAACCATATC ((.((((....)))).))	-14	28
GAAGGACGAAAGTCTTTC (((.(((....))).)))	-25	46.3
GATTCTCCGAAAGGAATC (((..(((....))))))	-14.2	28.2
